These results are taken from ChEMBL document CHEMBL3779771, “Chiral Dihydrobenzofuran Acids Show Potent Retinoid X Receptor-Nuclear Receptor Related 1 Protein Dimer Activation” (J Med Chem, 2016).

The source made the active and inactive calls. No cut-off for these calls is given here.

Experiment [1] addresses T1, Retinoic acid receptor RXR-alpha (Homo sapiens) (UniProt P19793).
T1 sequence (whole entry): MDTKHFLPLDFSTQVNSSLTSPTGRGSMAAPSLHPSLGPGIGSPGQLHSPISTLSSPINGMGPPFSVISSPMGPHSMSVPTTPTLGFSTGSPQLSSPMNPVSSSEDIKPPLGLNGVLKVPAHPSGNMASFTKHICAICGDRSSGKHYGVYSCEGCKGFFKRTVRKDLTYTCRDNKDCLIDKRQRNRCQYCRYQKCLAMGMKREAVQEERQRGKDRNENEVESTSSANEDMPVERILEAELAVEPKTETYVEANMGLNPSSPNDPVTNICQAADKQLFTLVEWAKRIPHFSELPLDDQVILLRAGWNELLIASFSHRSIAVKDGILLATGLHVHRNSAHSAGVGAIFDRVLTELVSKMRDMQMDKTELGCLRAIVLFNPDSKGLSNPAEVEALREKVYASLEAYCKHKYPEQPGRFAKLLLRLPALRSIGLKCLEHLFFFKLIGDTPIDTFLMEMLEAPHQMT
Put plainly: Agonist activity at histidine-tagged ligand binding domain of human RXRalpha expressed in Escherichia coli BL21 (DE3) by luciferase reporter gene assay relative to bexarotene.

Experiment [2] deals with T2, Estrogen receptor (Homo sapiens) (UniProt P03372).
T2 sequence (whole entry): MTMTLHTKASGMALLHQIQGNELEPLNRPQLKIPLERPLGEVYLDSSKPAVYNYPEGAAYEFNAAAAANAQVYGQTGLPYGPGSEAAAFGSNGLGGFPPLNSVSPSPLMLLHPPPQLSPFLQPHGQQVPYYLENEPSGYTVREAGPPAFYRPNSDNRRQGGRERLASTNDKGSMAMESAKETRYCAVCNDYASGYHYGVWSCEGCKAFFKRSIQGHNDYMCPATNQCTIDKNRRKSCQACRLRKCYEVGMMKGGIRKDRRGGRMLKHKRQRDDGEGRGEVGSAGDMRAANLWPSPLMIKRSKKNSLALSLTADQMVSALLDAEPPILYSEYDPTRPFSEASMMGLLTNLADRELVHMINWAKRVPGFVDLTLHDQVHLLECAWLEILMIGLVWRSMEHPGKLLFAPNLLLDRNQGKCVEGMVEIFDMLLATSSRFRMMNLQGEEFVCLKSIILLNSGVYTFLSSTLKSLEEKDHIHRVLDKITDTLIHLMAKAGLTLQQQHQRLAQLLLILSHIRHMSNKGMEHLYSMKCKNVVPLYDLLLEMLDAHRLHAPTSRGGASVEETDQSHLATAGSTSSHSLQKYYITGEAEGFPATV
Briefly: Activation of estrogen receptor (unknown origin).

In experiment [3] the target is Retinoic acid receptor (Homo sapiens) (UniProt P13631+P10826+P10276). Put plainly: Activation of RAR (unknown origin). In kind it is protein assay.
Experiment [4] concerns the target T3, Retinoic acid receptor RXR-alpha (Homo sapiens, UniProt P19793).
T3 sequence (P19793 whole entry): T1 sequence (whole entry)
Briefly: (§1) Agonist activity at histidine-tagged ligand binding domain of human RXRalpha expressed in Escherichia coli BL21 (DE3) by luciferase reporter gene assay. (In general: In a reporter assay the amount or activity of a reporter protein is the signal.)

For experiment [5], the target named is T3, Retinoic acid receptor RXR-alpha. Put plainly: Agonist activity at Renilla luciferase/GFP2-tagged RXRalpha homodimer (unknown origin) expressed in HEK293T cells by BRET2 assay. In kind it is cell-based, HEK-293T. For orientation: In BRET a luciferase serves as donor, and the signal depends on an acceptor being close.
Experiment [6] deals with T4, Nuclear receptor subfamily 4 group A member 2/Retinoic acid receptor RXR-alpha (Homo sapiens, UniProt P19793+P43354). Put plainly: Agonist activity at Renilla luciferase/GFP2-tagged RXRalpha/Nurr1 (unknown origin) expressed in HEK293T cells by BRET2 assay relative to bexarotene. In kind it is cell-based. Conditions: HEK-293T. In a few lines:
(§2)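 BRET2 assay with RXR and Nurr1 receptors tagged with GFP and Renilla luciferase, run in whole cells. Potency is given as pEC50, the negative log of molar EC50. Agonist efficacy is expressed relative to bexarotene, set at 100%. Values are mean ± SD of at least three independent experiments.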

In experiment [7] the target is T4, Nuclear receptor subfamily 4 group A member 2/Retinoic acid receptor RXR-alpha. Briefly: Agonist activity at Renilla luciferase/GFP2-tagged RXRalpha/Nurr1 (unknown origin) expressed in HEK293T cells by BRET2 assay. In kind it is cell-based, HEK-293T.
In experiment [8] the target is T1, Retinoic acid receptor RXR-alpha (Homo sapiens). Briefly: Agonist activity at Renilla luciferase/GFP2-tagged RXRalpha homodimer (unknown origin) expressed in HEK293T cells by BRET2 assay relative to bexarotene. In kind it is cell-based. The conditions noted are these: HEK-293T. In a few lines: as §2
For experiment [9] the target is unchanged. Described as §1.
The species named for another experiment is Homo sapiens. Put plainly: Selectivity ratio of EC50 for Renilla luciferase/GFP2-tagged RXRalpha homodimer (unknown origin) to EC50 for Renilla luciferase/GFP2-tagged RXRalpha/Nurr1 (unknown origin).

T4 sequence (P43354 whole entry, one chain of several): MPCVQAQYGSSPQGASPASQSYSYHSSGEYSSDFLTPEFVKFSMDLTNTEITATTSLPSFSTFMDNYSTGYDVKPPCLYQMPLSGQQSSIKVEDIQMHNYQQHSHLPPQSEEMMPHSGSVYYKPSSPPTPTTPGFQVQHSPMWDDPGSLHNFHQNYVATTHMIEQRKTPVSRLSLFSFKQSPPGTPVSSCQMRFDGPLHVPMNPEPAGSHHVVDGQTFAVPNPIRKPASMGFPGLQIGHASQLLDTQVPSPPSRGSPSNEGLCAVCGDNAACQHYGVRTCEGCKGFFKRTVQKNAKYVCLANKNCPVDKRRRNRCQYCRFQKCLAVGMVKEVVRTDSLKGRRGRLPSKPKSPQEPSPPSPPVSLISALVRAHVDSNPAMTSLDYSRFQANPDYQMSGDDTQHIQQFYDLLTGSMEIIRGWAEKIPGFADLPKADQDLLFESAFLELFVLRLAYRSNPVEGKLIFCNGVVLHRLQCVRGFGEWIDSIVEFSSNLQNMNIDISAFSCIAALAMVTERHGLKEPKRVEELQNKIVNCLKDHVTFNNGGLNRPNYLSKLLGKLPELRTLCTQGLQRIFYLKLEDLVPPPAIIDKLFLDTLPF
Sequence of Retinoic acid receptor (Homo sapiens) (P10276 whole entry, looked up): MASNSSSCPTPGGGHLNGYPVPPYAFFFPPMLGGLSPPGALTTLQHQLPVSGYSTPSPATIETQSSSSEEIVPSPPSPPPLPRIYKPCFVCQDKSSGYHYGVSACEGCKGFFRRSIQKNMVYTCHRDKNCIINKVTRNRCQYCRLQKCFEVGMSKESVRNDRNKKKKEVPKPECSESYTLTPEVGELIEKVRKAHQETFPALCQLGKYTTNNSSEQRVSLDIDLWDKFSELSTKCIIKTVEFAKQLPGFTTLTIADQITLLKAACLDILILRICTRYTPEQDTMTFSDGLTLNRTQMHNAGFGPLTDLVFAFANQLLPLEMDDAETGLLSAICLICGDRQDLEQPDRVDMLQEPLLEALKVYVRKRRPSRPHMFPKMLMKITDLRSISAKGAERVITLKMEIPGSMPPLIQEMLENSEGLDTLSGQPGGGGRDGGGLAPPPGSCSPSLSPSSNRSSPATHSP
Sequence of Retinoic acid receptor (Homo sapiens) (P10826 whole entry, looked up): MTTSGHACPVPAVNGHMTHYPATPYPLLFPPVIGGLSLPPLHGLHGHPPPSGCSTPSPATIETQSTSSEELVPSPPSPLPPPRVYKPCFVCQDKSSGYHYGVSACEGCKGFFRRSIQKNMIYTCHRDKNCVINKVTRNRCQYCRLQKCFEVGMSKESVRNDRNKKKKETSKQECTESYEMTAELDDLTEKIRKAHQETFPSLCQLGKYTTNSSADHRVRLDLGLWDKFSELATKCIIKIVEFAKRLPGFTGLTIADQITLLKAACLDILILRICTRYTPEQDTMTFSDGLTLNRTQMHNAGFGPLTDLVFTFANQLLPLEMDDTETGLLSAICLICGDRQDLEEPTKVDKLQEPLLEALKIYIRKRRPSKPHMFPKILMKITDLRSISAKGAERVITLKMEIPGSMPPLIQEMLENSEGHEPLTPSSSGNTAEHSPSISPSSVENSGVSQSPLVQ
Sequence of Retinoic acid receptor (Homo sapiens) (P13631 whole entry, looked up): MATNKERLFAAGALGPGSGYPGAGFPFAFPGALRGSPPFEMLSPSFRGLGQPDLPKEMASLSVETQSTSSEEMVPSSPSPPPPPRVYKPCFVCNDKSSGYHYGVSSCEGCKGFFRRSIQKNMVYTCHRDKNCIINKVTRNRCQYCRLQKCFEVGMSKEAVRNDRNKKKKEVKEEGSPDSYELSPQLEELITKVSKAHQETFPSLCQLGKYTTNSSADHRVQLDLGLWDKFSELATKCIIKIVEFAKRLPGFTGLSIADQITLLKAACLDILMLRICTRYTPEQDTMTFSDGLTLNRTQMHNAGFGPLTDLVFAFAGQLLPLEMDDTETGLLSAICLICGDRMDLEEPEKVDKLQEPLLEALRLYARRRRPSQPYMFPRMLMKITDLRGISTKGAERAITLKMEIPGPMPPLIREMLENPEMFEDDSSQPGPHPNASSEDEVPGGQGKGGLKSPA

What is called EC50 is the concentration that produces a half-maximal response. In experiment [1], `CC1(C)CCC(C)(C)c2cc3c(cc21)OC1CCCC31c1ccc(C(=O)O)cc1` (racemic) came in with an Efficacy of 65%. Moreover, the result in experiment [2] and in experiment [3] was inactive. In [4], a half-maximal effect (EC50) was put at 0.0251 µM.

Take `CC1(C)CCC(C)(C)c2cc3c(cc21)O[C@@H]1CCCC[C@]31c1ccc(C(=O)O)cc1`: the Efficacy in experiment [1] amounted to 94%; in experiment [6], 96%; in [8], 80%. Also, the values for the concentration giving a half-maximal response (EC50) in [5], in experiment [7] and in [4] were 0.0158 µM, 0.0126 µM and 0.02 µM, respectively.

In the case of `CC1(C)CCC(C)(C)c2cc3c(cc21)OC1CCCCC31c1ccc(C(=O)O)c(F)c1` (racemic), the Efficacy in [1] worked out at 88%. Also, the result in experiment [2] and in [3] was inactive. In addition, the EC50 in experiment [4] is 0.0501 µM.

Compound `CC1(C)CCC(C)(C)c2cc3c(cc21)OC1CCCCC31c1ccc(C(=O)O)cc1` (racemic) displayed an Efficacy in experiment [1] of 96%. For the same compound, the result in experiment [2] and in [3] was inactive. The compound further gave an EC50 in experiment [4] of 0.0501 µM.

Regarding `CC1(C)CCC(C)(C)c2cc3c(cc21)O[C@H]1CCCCC[C@@]31c1ccc(C(=O)O)cc1` (racemic), the Efficacy in experiment [1] turned out to be 47%. The outcome in [2] and in experiment [3] was inactive. In [4], this compound had a concentration giving a half-maximal response (EC50) of 0.126 µM.

Regarding `CC1(C)CCC(C)(C)c2cc3c(cc21)O[C@H]1CCC[C@@]31c1ccc(C(=O)O)cc1`, the values for the Efficacy in experiment [1] and in experiment [6] were 59% and 49%, respectively. Also, the EC50 in experiment [7] was 0.501 µM; in [4] it was 1 µM. The Efficacy result in experiment [8] was “inactive”.

As to `CC1(C)CCC(C)(C)c2cc3c(cc21)O[C@H]1CCCCC[C@]31c1ccc(C(=O)O)cc1` (racemic), the pEC50 result in [9] was “inactive”.

In experiment [6], `CC1(C)CCC(C)(C)c2cc3c(cc21)O[C@H]1CCCC[C@@]31c1ccc(C(=O)O)cc1` displayed an Efficacy of 92%. This compound also had an EC50 in [7] above 3.16 µM. Further, in experiment [9], the pEC50 entry was “inactive”. Besides, the Efficacy result in experiment [8] was “inactive”.

Take `CC1(C)CCC(C)(C)c2cc3c(cc21)O[C@@H]1CCC[C@]31c1ccc(C(=O)O)cc1`: the Efficacy in experiment [1] stood at 119%; in [6] it was 111%; in experiment [8] it was 85%. The results for the EC50 in experiment [5], in [7] and in experiment [4] were 0.0251 µM, 0.0126 µM and 0.00631 µM, respectively. Moreover, the Ratio EC50 in the experiment filed under Homo sapiens amounted to 3.

With `CC1(C)CCC(C)(C)c2cc3c(cc21)OC1CCCCC31c1ccc(O)cc1` (racemic), in [9], the pEC50 entry is “inactive”.
